Bioassay records deposited in PubChem by Broad Institute.
Compounds with a hit are over-represented: about 2.6% of the library has one in this group of screens.
S100A4 inh HTS – S100A4-myosin IIA interaction inhibition | 0.14% of 360,000 active | inhibition, % at 10.7 µM | S100A4/TAMRA-MyoIIA peptide fluorescence polarization | AID 652163 | P26447;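 active = mean inhibition of at least 70% across replicates, with every replicate also reaching that level; inconclusive = mean inhibition reaches 70% but some replicates fall short; inactive = mean inhibition below 70%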
Target sequence (P26447 whole entry, looked up): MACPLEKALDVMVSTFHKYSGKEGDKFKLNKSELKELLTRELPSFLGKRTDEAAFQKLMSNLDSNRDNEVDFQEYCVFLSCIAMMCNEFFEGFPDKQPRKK
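Material: human S100A4 monomer with TAMRA-labelled myosin IIA peptide; buffer or medium: HEPES pH 7.2 with CaCl2, KCl, NaCl, DTT, Triton; compound dosing: one concentration per compound; schedule: 5 min incubation before reading; benchmarks: neutral control DMSO, positive control TFP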
miR-122 sensor – inhibitors of miR-122 in Huh7 cells | Huh7 miR-122 Renilla luciferase sensor, 48 h; neutral wells = 0, positive control = 100 | activation (reporter increase), % at 12.5 µM | 0.3% of 340,000 active | AID 602342;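 active = mean replicate activation score at least 90 and every replicate individually at or above 90; inconclusive = only one of the two criteria met; inactive = neither criterion met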;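 note: higher luciferase means less miR-122 activity so hits act as miR-122 inhibitors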
FN deposition inh – fibronectin deposition inhibition; AH1F fibroblasts, Alexa488-fibronectin deposition fluorescence, overnight; inhibition, % at 12.6 µM; 0.086% of 350,000 active; AID 743247;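 active = mean inhibition across replicates of 30% or more, regardless of how many single replicates reach that level; inconclusive = mean under 30% yet at least half of replicates reach 30%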;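 note: positive control wells lacked labelled fibronectin entirely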
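Assay system: AH1F fibroblasts assembling fluorescent fibronectin matrix; Amount: 10000 AH1F cells per well; Buffer or medium: DMEM, 2% serum; Probe or stimulus: Alexa488-fibronectin, 24 nM final in well; Doses: single compound dose, delivered by pin transfer; Incubation: 1 h adhesion, overnight exposure; Measured by: fluorescence 485/525 nm; Read-out: fibronectin deposition inhibition.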
HIV Env fusion – blocks HIV Env-driven cell-cell fusion | HeLa-JRFL Env/CEM21 cell fusion, luciferase | inhibition, % at 12.3 µM | 1.1% of 360,000 active;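 active = mean replicate inhibition score of at least 50 and every replicate individually at or above 50; inconclusive = only one of the two criteria met; inactive = mean below 50 and not all replicates reaching 50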;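 note: 0% = plate neutral controls and 100% = maraviroc near 300 nM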
Ecoli rRNA inh – inhibitors of bacterial rRNA selective over humanized ribosomes; AID 720706; E. coli WT GFP vs humanized-ribosome RFP mutants, fluorescence, 24 h; hits give low values; DMSO median 0, no signal -100; 1.6% of 350,000 active; GFP signal change (wild-type ribosome), % (concentration not given with the values);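 active = significant combined selectivity score with lowered wild-type GFP, culture density cut under 30%, mutant RFP and density less affected; inactive = any of these conditions unmet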
Vif imaging – blocks HIV Vif function; 0.35% of 340,000 active; inhibition, % at 7.49 µM; HEK293T cells, Vif self-association by quenched fluorescence, imaging, 24 h; in the data active = inhibition above about 50%, passing the limit was not always enough; inconclusive = no clear call, values can overlap the other calls; inactive = below about 31%
HepG2 cytotox – HepG2 cell cytotoxicity; shares compounds with Ecoli rRNA inh; HepG2 viability, ATP luminescence, 72 h; activity change, negative = cytotoxicity, unspecified at 26 µM; 30 tested, under 10 active;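 active = compounds whose fitted half-maximal signal-loss concentration is at most twice their highest valid dose; inconclusive = flat curve with 30 to 70% signal loss, or poor fit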
AID977621 – growth inhibition of wild-type GFP E. coli, dose response, H69 mutant RFP, cherry-pick; shares compounds with Ecoli rRNA inh; E. coli wild-type GFP strain growth, fluorescence, 24 h; activity change, negative = inhibition at 50 µM; 1,900 tested, under 10 active; AID 977621;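 active = Wild-type ribosome reporter drop at least double the humanized mutant ribosome reporter drop, growth loss under a set limit; inconclusive = no clear call, values can overlap the other calls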;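 note: wild-type GFP and H69 mutant RFP strains grown together 50/50 in each well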
AID977628 – E. coli growth inhibition, wild-type GFP versus h24 humanized RFP strain, dose response, h24 mutant RFP vs wild-type GFP, cherry-pick; activity change, negative = inhibition at 50 µM; E. coli WT GFP strain growth, fluorescence, 24 h; shares compounds with Ecoli rRNA inh; AID 977628; 1,900 tested, under 10 active;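 active = compound lowering the normal-ribosome reporter at least twice as much as the humanized-ribosome reporter, growth loss under a set limit; inconclusive = no clear call, values can overlap the other calls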;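 note: wild-type GFP and h24 humanized RFP strains co-cultured 1 to 1 per well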
An asterisk follows results filed as active; u = inconclusive; x = not tested or not shown; [ ] = remark or other dose.

SMILES	S100A4 inh HTS	miR-122 sensor	FN deposition inh	HIV Env fusion	Ecoli rRNA inh	Vif imaging	AID977621	AID977628	others
O=C(O)c1cc2ccc3ccccc3c2[nH]1	-0.6	0.2	x	x	-26.1*	20.6	-5.3	x
Cc1noc(C)c1S(=O)(=O)Nc1ccc2c(c1)C(=O)N([C@@H](C)CO)C[C@H](C)[C@H](CN(C)S(=O)(=O)c1ccccc1)OCCCC[C@H](C)O2	-9.7	5.3[16.7 µM]	-0.8	-5.6[16.7 µM]	-1.3	x	x	x
COCC(=O)Nc1ccc2c(c1)OC[C@@H](C)N(C(=O)Cc1cccnc1)C[C@H](C)[C@H](OC)CN(C)C2=O	4.3	x	3.6	x	-0.4	x	x	x
COc1ccc(/C=N/n2cncn2)cc1Cn1cc([N+](=O)[O-])cn1	-5.4	10.0	5.0	-7.8	12.9	13.9	x	x
CC(CNc1ccc(Cl)cc1)(CNc1ccc(Cl)cc1)[N+](=O)[O-]	-2.1	-7.7	1.9	32.1	-20.3*	24.6	u	u	HepG2 cytotox=16.3
C[C@@H]1CN([C@H](C)CO)C(=O)c2cccc(NC(=O)c3ccncc3)c2O[C@@H]1CN(C)S(=O)(=O)c1ccc(Cl)cc1	4.9	15.1[16.7 µM]	x	x	-23.0*	x	x	u
Cc1ccc(C(=O)OCC(=O)c2c[nH]c3ccccc23)cc1NC(=O)c1ccco1	-9.7	x	x	11.4	-20.1*	1.5	x	u
Cc1cccc(OCCn2c(=O)oc3ccc(C)cc32)c1	-2.0	-2.1	-18.2	1.3	-26.9*	0.5	2.74	-1.28
CCCC(=O)Nc1ccc2c(c1)OC[C@@H](C)N(Cc1ccncc1)C[C@@H](C)[C@H](OC)CN(C)C2=O	3.1	-9.4[16.7 µM]	-0.9	-7.0[16.7 µM]	-2.0	x	x	x
CCCc1nc2cc(C)c(Br)c(C)n2c1CC1CCCCC1	16.4	x	5.1	39.8	-20.1*	x	x	-7.37
COCC#Cc1ccc([C@H]2[C@H]3CN(C(=O)Nc4cc(F)ccc4F)CC(=O)N3[C@H]2CO)cc1	x	x	x	x	1.7	x	x	x
CCC(=O)N1CC(=O)N2[C@H](CO)[C@@H](c3ccc(C#CC4CCCCC4)cc3)[C@H]2C1	-6.5	x	x	x	8.0	x	x	x
CNC(=O)C1CC(=O)N(CCc2ccccc2)C(=Nc2ccc(OC)cc2)S1 (stereo not given)	1.0	x	21.0	-0.4	-17.9	-0.3	x	x
COc1ccccc1-c1cn(CC[C@@H]2CC[C@@H](NC(=O)C3CC3)[C@H](CO)O2)nn1	-21.4	x	0.7	6.7[16.7 µM]	0.2	x	x	x
CCN(CC)CCCn1c2c(c(SCC(=O)Nc3cc(C)cc(C)c3)nc1=O)CCC2	-3.8	-7.3	3.4	-1.4	-7.8	-1.2	x	x
O=[N+]([O-])c1ccc(O)c(CSc2nnnn2-c2ccccc2)c1	0.9	2.4	-9.7	-33.3	-26.2*	9.2	-27.7	-12.6
Cc1[nH]nc2c1C(c1ccc(OC(=O)c3ccco3)cc1)C(C#N)=C(N)O2 (stereo not given)	x	-1.2	x	x	x	2.1	x	x
CCOC(=O)c1ccc(NC(=O)Nc2ccc(F)cc2)cc1	x	-10.7	-4.0	1.2	x	-4.6	x	x
CN(C)CCNc1ncnc2c1sc1nc(N3CCCC3)c3c(c12)CC(C)(C)OC3	-1.5	-5.6	7.4	14.0	-20.6*	-1.7	x	-5.32
COc1cccc(NC(=O)N2[C@@H]3CNC[C@H]2C3c2ccc(/C=C/c3ccccc3)cc2)c1 (stereo not given in full)	-7.5	x	-2.3	x	-54.9	x	x	x
O=C(CN(c1ccc(F)cc1)S(=O)(=O)c1ccccc1)Nc1ccccc1C(=O)O	2.1	0.0	-24.7	-5.0	-26.6*	11.6	-12.8	x
COc1ccc(OC)c(N(CC(=O)Nc2ccccc2F)S(=O)(=O)c2ccccc2)c1	-0.1	x	1.2	12.9	-24.0*	-14.0	-10.7	x
CCn1cc(S(=O)(=O)CC(=O)Nc2cc(C)on2)c2ccccc21	x	29.7	18.3	-44.6	x	7.6	x	x
CCOC(=O)c1sc(Nc2cccc(Cl)c2)nc1C	-9.5	-0.3	2.4	-15.7	-22.9*	-6.2	-9.13	2.72
COc1ccc(OC)c(NC(=O)COC(=O)C2CCN(C(=O)c3ccc(Cl)cc3)CC2)c1	8.6	x	10.1	3.8	-26.6*	-3.5	-7.74	x
SMILES	S100A4 inh HTS	miR-122 sensor	FN deposition inh	HIV Env fusion	Ecoli rRNA inh	Vif imaging	AID977621	AID977628	others
C[C@H]1CCCCO[C@H](CN(C)C(=O)Nc2ccc3c(c2)OCO3)[C@@H](C)CN([C@@H](C)CO)C(=O)c2cc(NC(=O)CCCN(C)C)ccc2O1	23.4	6.9[16.7 µM]	x	-9.7[16.7 µM]	2.6	x	x	x
C[C@@H]1CN([C@@H](C)CO)C(=O)c2cc(NC(=O)C3CC3)ccc2O[C@@H]1CN(C)CC1CC1	-9.4	-0.1[16.7 µM]	x	-10.1[16.7 µM]	1.5	x	x	x
COc1ccc([Si](C)(C)[C@H]2[C@H](CC(=O)N(CCO)Cc3ccccc3)O[C@@]3(C(=O)N(C)c4ccccc43)[C@@H]2C)cc1	20.9	x	x	-12.6[16.7 µM]	x	x	x	x
C[C@@H]1CCCCO[C@H](CN(C)C(=O)CCCN(C)C)[C@H](C)CN([C@@H](C)CO)C(=O)c2cc(NC(=O)C3CCCCC3)ccc2O1	1.6	11.1[16.7 µM]	x	2.7[16.7 µM]	0.2	x	x	x
O=C(Nc1ccc(F)cc1)N[C@H]1CC[C@@H](CCNC(=O)c2ccccc2F)O[C@@H]1CO	-27.3	x	x	x	-2.6	x	x	x
O=C(C[C@@H]1CC[C@H](NC(=O)c2ccccn2)[C@@H](CO)O1)NCc1cccc(F)c1	6.3	x	x	-1.0[16.7 µM]	0.4	x	x	x
Cc1ccc(S(=O)(=O)Nc2ccc3c(c2)C(=O)N([C@H](C)CO)C[C@H](C)[C@H](CN(C)C(=O)Nc2ccc4c(c2)OCO4)O3)cc1	x	5.8[16.7 µM]	x	-4.2[16.7 µM]	0.4	x	x	x
CN(Cc1ccc([N+](=O)[O-])cc1)c1ccccc1	-2.9	x	-1.3	19.1	-25.6*	-4.4	-8.74	-8.85
O=C(O)c1ccc(Cl)c(S(=O)(=O)Nc2ccccc2Cc2ccccc2)c1	-0.8	-5.7	4.9	-5.7	-19.3*	-18.6	x	u
CSc1nc2ccc(NS(=O)(=O)c3ccc([N+](=O)[O-])cc3)cc2s1	-4.2	2.8	10.7	6.3	-21.6*	-1.0	-14	-7.88
S=c1nc(-c2cccc(Br)c2)[nH][nH]1	-5.0	x	x	x	-20.2*	-1.1	-7.43	-8.15
CCCCNC(=O)c1c(N)[nH]c(C(=O)c2ccccc2)c1-c1ccccn1	8.7	x	4.8	-10.7	-26.8*	x	-2	-15.3
Nc1[nH]c(C(=O)c2ccccc2)c(-c2ccc(Cl)cc2)c1C(=O)NCCc1c[nH]c2ccccc12	-4.8	x	5.3	-312.7	-18.6*	x	-12.5	x
COC(=O)c1ccsc1NC(=O)c1cccc(OC)c1	0.9	x	6.4	-2.1	-26.9*	0.6	4.44	-4.44
